For one experiment, the system named is FS6. The experiment can be described thus: spectrophotometric kinetics, Lineweaver-Burk. Type of experiment: biochemical, metagenome. Particulars: pH 5.5, 25 °C, HAM poly-buffer. Put shortly:
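Purified metagenome-derived acid phosphatase (imidazole-gradient eluted, dialysed into MES/HEPES/acetate buffer with 150 mM NaCl) at 0.1-1 µM in 0.1 mL HAM poly-buffer (40 mM HEPES, 40 mM acetic acid, 40 mM MES). […] at 0 to 0.22 mM; hydrolysis followed spectrophotometrically. Vmax and Km derived from Michaelis–Menten analysis and Lineweaver–Burk double-reciprocal plots.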

Experiment [1] concerns the target FS6 acid phosphatase (class C acid phosphatase, histidine-tagged recombinant FS6). The experiment can be described thus: AUC.

Read-outs that look alike come from different tables or passages of the source.

For five compounds, Km and stoichiometry N results are on record in PMC11001196 (Microbial Biotechnology, 2024).

Take `Nc1ncnc2c1ncn2[C@@H]1O[C@H](COP(=O)(O)O)[C@@H](O)[C@H]1O` [adenosine 5'-monophosphate]: in the experiment on FS6 (read-out: AMP-5’ / Km), the Km is 180 ± 70 µM. Regarding `Nc1nc2c(ncn2[C@@H]2O[C@H](COP(=O)(O)O)[C@@H](O)[C@H]2O)c(=O)[nH]1` [guanosine 5'-monophosphate], the Km in the experiment on FS6 (read-out: GMP-5’ / Km) came out at 220 ± 20 µM. On to `O=[N+]([O-])c1ccc(OP(=O)(O)O)cc1` [p-nitrophenyl phosphate], for which the Km in the experiment on FS6 (read-out: pNPP / Km) is 40 ± 10 µM. For `O=c1ccn([C@@H]2O[C@H](COP(=O)(O)O)[C@@H](O)[C@H]2O)c(=O)[nH]1` [uridine 5'-monophosphate], the Km in the experiment on FS6 (read-out: UMP-5’ / Km) is 180 ± 130 µM. As usually defined, the stoichiometry N is the number of molecules, sites or subunits per partner or assembly. Regarding “FS6 acid phosphatase (class C acid phosphatase, histidine-tagged recombinant FS6) (enzyme)”, the stoichiometry N in experiment [1] turned out to be 10.
